Rows were chosen to be rich in hits. Some 6.6% of all compounds tested hit in one or more screens of this group.
Jurkat tox 60K – cytotoxic compounds reducing Jurkat cell viability. Jurkat E6.1 viability, ATP luminescence, 48 h. inhibition, % at 4 µM. hit rate 1.2% among 56,000. AID 463;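 active = inhibition above the mean inhibition of all tested compounds plus 3 SD, cut at about 28% in these data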
H69AR inhibit – blocks growth of human H69AR lung tumor cells; viability, % at 10 µM; H69AR lung tumor viability, ATP luminescence, 72 h; hits give low values; hit rate 6% among 85,000;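 active = viability at or below 40%; inactive = viability above 40%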;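 also: multidrug resistant small cell line overexpressing MRP-1 efflux transporter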
HUVEC prolif 384 – blocks proliferation of human endothelial cells. HUVEC proliferation, CellTiter-Glo luminescence, 72 h; hits give low values. viability, % at 10 µM (by protocol). hit rate 1.1% among 86,000;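 active = viability at or below 30%; inactive = viability above 30%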
Fibroblast inh – blocks proliferation of human lung fibroblasts; LL 47 human lung fibroblast viability, ATP luminescence; hits give low values; viability, % at 10 µM; hit rate 1.1% among 85,000; AID 719;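 active = viability at or below 50% in the single dose screen; inactive = viability above 50%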;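 also: compound exposure lasted 72 h before the ATP readout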
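material = human LL 47 lung fibroblast cells | dosing = compounds added from tenfold dosing solution, 0.1% DMSO final | timing = overnight cell rest, 72 h compound treatment at 37 °C | measured by = CellTiter-Glo luminescence measuring cellular ATP | evaluation = % viability versus median cells-only luminescence | control set = cell-only wells, no compound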
Of the large screens only hits and unclear results are named; the others gave an inactive call.

CCCOC(=O)c1c(N)n(Cc2cccs2)c2nc3ccccc3nc12	none (no result: Jurkat tox 60K)
Cc1ccsc1-c1nc(CSCC(=O)N2CCC3(CC2)OCCO3)c(C)o1	none (no result: Jurkat tox 60K)
Cn1cccc1CNCCc1ccccc1F	none
CCCCCn1c(N)c(C(=O)NCCN2CCOCC2)c2nc3ccccc3nc21	H69AR inhibit 30
COc1ccc(-n2c(O)c(C(C)=NCCCn3ccnc3)c(=O)[nH]c2=O)cc1	none (no result: Jurkat tox 60K)
CCCNC(=O)c1c(N)n(CC2CCCO2)c2nc3ccccc3nc12 (stereo not drawn)	none
CSC(=Nc1ccccc1)c1c(O)n(C)c(=O)n(C)c1=O	Jurkat tox 60K 34
Cc1ccc(Cn2nnnc2CN2CCC(n3nnc4cc(C(F)(F)F)ccc43)CC2)cc1	H69AR inhibit 2.0
N#Cc1cc2c(nc1SCC(=O)Nc1ccc(Cl)cc1)C1CCN2CC1	none (no result: Fibroblast inh)
CCCCNC(=O)c1c(N)n(Cc2ccc3c(c2)OCO3)c2nc3ccccc3nc12	H69AR inhibit 5.1 (no result: Jurkat tox 60K)
CCCCCCn1c(N)c(C(=O)NCCN2CCOCC2)c2nc3ccccc3nc21	H69AR inhibit 1.5, HUVEC prolif 384 28
O=C1CN=C(c2cccs2)c2c(sc3c2CCCC3)N1	Jurkat tox 60K 86, H69AR inhibit 21
CCOC(=O)c1c(C)n(Cc2ccccc2)c2ccc(OCC(O)Cn3nc(C)nc3C)cc12 (stereo not drawn)	none
O=C(O)c1nonc1-c1nonc1C(=O)O	none
COC(=O)c1cc(COc2cc(C)cc3oc(=O)c4c(c23)CCC4)c(C)o1	none
CCCCc1ccc2[nH]cc(CCN)c2c1	H69AR inhibit 14
CC(=Nc1ccc2c(c1)CCC2)c1c(O)n(C2CCCCC2)c(=O)[nH]c1=O	Fibroblast inh 37
CCOC(=O)c1c(C)n(Cc2ccccc2)c2ccc(OCC(O)Cn3nc(C)cc3C)cc12 (stereo not drawn)	H69AR inhibit 12 (no result: Jurkat tox 60K)
CCCCn1c(=O)c(C(=O)Nc2cnccn2)c(O)c2ccccc21	H69AR inhibit 14, Fibroblast inh 48
CC(C)OCCCNC(=O)c1c(N)n(CC2CCCO2)c2nc3ccccc3nc12 (stereo not drawn)	none
CCOC(=O)c1c(NC(=O)C(c2ccccc2)c2ccccc2)sc2c1C1CCN2CC1	none (no result: Jurkat tox 60K)
Nc1c(C(=O)NCc2ccco2)c2nc3ccccc3nc2n1Cc1ccc(F)cc1	H69AR inhibit 22 (no result: Jurkat tox 60K)
CCCCn1c(=O)c(C(=O)Nc2nc3ccccc3[nH]2)c(O)c2ccccc21	H69AR inhibit 8.5
CCOC(=O)c1c(NC(=O)c2c(N)n(CCCOC)c3nc4ccccc4nc23)sc2c1CCCC2	H69AR inhibit 11 (no result: Jurkat tox 60K)
O=c1c2ccccc2nc(-c2ccoc2)n1-c1ccccc1	none (no result: Jurkat tox 60K)
COc1cccc(OC)c1C1=NCC(=O)Nc2c1oc1ccc(Br)cc21	Jurkat tox 60K 99, H69AR inhibit 34
N=c1c2c(n(Cc3ccc(Cl)cc3Cl)c3c1CCC3)CCCC2	Jurkat tox 60K 37
CC(C(=O)Nc1ccc(Br)cc1C(=O)c1ccccc1)N1CCOCC1 (stereo not drawn)	none (no result: Jurkat tox 60K)
CN(C)C=C1C(=O)N(C2CCCCC2)C(=O)N(C2CCCCC2)C1=O	H69AR inhibit 31
Nc1c(C(=O)NCCCc2ccccc2)c2nc3ccccc3nc2n1Cc1cccs1	none (no result: Jurkat tox 60K)
Cc1oc(C(=O)Nc2ccc(O)cc2)cc1COc1ccccc1	H69AR inhibit 29
COP(=O)(OC)C1(Nc2ccc(C)cc2)CCCCC1	none (no result: Jurkat tox 60K)
CC1=CC(=C2C(=O)NC(=S)NC2=O)C=C(C(F)(F)F)N1C	none (no result: Jurkat tox 60K)
N#Cc1cc2c(nc1SCC(=O)Nc1cc(Cl)ccc1Cl)C1CCN2CC1	H69AR inhibit 1.8, HUVEC prolif 384 5.5, Fibroblast inh 7.1 (no result: Jurkat tox 60K)
CCCCC1(CCCC)C(=O)NC(=Nc2cccc(C)c2)NC1=O	H69AR inhibit 7.8 (no result: Jurkat tox 60K)
O=C(c1ccccc1F)c1cn(CC(=O)N2CCCCC2)c2ccccc12	none (no result: Jurkat tox 60K)
CCCCCn1c(N)c(C(=O)NCc2cccs2)c2nc3ccccc3nc21	H69AR inhibit 32 (no result: Jurkat tox 60K)
O=C1CN=C(c2ccccc2)c2oc3ccc(Br)cc3c2N1	none
O=C(c1ccc2c(=O)n(Cc3ccc4c(c3)OCO4)c(=S)[nH]c2c1)N1CCC2(CC1)OCCO2	H69AR inhibit 32 (no result: Jurkat tox 60K)
Cc1ccc(Cn2nnnc2CN2CCC(n3nnc4cc(C)ccc43)CC2)cc1	H69AR inhibit 27
O=C(c1cccn2c(=O)c3cc(Br)ccc3nc12)N1CCC2(CC1)OCCO2	none (no result: Jurkat tox 60K)
CCC(C)C12CN3CCN(CC(C)(C3)C1=O)C2 (stereo not drawn)	none (no result: Jurkat tox 60K)
CC(C)CCn1c(=O)c(C(=O)Nc2ccccc2S(N)(=O)=O)c(O)c2ccccc21	H69AR inhibit 7.4 (no result: Jurkat tox 60K)
N=c1sc2c(n1Cc1ccccc1)CCCC2	none
CC(=O)OC1(c2ccccc2)CCN(C)C(C)C1C (stereo not drawn)	none (no result: Jurkat tox 60K)
Cc1ccc(NC(=O)CN2C(=O)CN=C(c3ccccc3)c3cc(Cl)ccc32)cc1	H69AR inhibit 25 (no result: Jurkat tox 60K)
Cn1c(O)c(C(=NCCN2CCCCC2)c2ccccc2Cl)c(=O)n(C)c1=O	none
CN(C)P(=O)(C(Cl)=C(N1CCCCC1)N1CCCCC1)N(C)C	none
CCCCOCCCn1c(N)c(C(=O)OCCOC)c2nc3ccccc3nc21	none (no result: Jurkat tox 60K)
O=c1cccc2n1CC1CC2CN(C(c2ccccc2)c2sc3ncnn3c2O)C1 (stereo not drawn)	none
Cn1c(=O)cc(OCC(=O)N2CCN(Cc3ccc4c(c3)OCO4)CC2)c2ccccc21	none
CC(C)OC(=O)c1c(N)n(CC2CCCO2)c2nc3ccccc3nc12 (stereo not drawn)	H69AR inhibit 34 (no result: Fibroblast inh)
O=C(CCCN1CCC2(CC1)C(=O)NCN2c1ccccc1)c1ccc(F)cc1	none (no result: Jurkat tox 60K)
C[C@H]1CCCC(=O)CCC/C=C/c2cc(O)cc(O)c2C(=O)O1	H69AR inhibit 36 (no result: Jurkat tox 60K)
Cc1cccn2c(=O)c3cc(C(=O)N4CCC5(CC4)OCCO5)n(C)c3nc12	H69AR inhibit 20
CC(C)CCn1c(N)c(C(=O)OCC2CCCO2)c2nc3ccccc3nc21 (stereo not drawn)	H69AR inhibit 20
COc1ccc(CCNC(=O)c2c(N)n(CCN3CCOCC3)c3nc4ccccc4nc23)cc1OC	H69AR inhibit 12 (no result: Jurkat tox 60K)
Fc1ccc2c(c1)nnn2C1CCN(Cc2nnnn2C2CCCCC2)CC1	H69AR inhibit 27
CC(=NCCN1CCCCC1)c1c(O)n(-c2ccc(Cl)cc2)c(=O)[nH]c1=O	none (no result: Jurkat tox 60K)
CCCCn1c(N)c(C(=O)NCc2cccs2)c2nc3ccccc3nc21	H69AR inhibit 35 (no result: Jurkat tox 60K)
Cc1cccn2c(=O)c3c(nc12)N1CCC(Cc2ccccc2)CC1C1(C3)C(=O)N(C)C(=O)N(C)C1=O (stereo not drawn)	H69AR inhibit 29
CCC(=Nc1ccc2c(c1)CCC2)c1c(O)n(C2CCCCC2)c(=O)[nH]c1=O	none
CCOC(=O)c1cc(C)n(CCc2cnc[nH]2)c1C	none (no result: Jurkat tox 60K)
CCC(=NCCCn1ccnc1)c1c(O)n(Cc2ccccc2)c(=O)[nH]c1=O	none (no result: Jurkat tox 60K)
COc1ccc(Cn2c(N)c(C(=O)NCc3ccco3)c3nc4ccccc4nc32)cc1	H69AR inhibit 38
COCCCn1c(N)c(C(=O)NCCC(C)C)c2nc3ccccc3nc21	H69AR inhibit 18
Cc1cc2c(s1)NC(=O)CN=C2c1cccs1	none (no result: Jurkat tox 60K)
Fc1ccc2c(c1)nnn2C1CCN(Cc2c(Cl)cccc2Cl)CC1	none (no result: Jurkat tox 60K)
CCOC(=O)c1c(N)n(Cc2ccco2)c2nc3ccccc3nc12	none (no result: Fibroblast inh)
Nc1c(C(=O)NCc2ccco2)c2nc3ccccc3nc2n1CCN1CCOCC1	H69AR inhibit 39 (no result: Jurkat tox 60K)

Screening data: PubChem BioAssay, several laboratories
